In all, about 340,000 compounds went through this assay and about 540 (0.16%) were called active. The sample holds actives, similar compounds and a random draw of the others, so the mix is not that of the screen. Unmarked numbers belong to inactive results.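 The calls were made as follows: active = inhibition above about 35% when tested at 20 µM (limit read from the data); inactive = the rest.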
target: Hexokinase HKDC1 (Homo sapiens) (UniProt Q2TB90); assay: HKDC1 hexokinase inhibitors, primary screen, biochemical, fluorescence, uHTS (AID 493160); details: recombinant HKDC1, G6PDH/diaphorase resazurin coupled fluorescence; at 20 µM; hits give high values;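 also: plate controls were DMSO wells with enzyme for no effect and DMSO wells lacking enzyme for full effect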
In short: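 Test system: recombinant HKDC1 (HK5) hexokinase enzyme, produced in-house / Doses: 20 µM test compound, 1% DMSO / Timing: 90 min, room temperature / Detection: G6PDH/diaphorase-coupled fluorescence, 1 mM NADP, 100 µM resazurin, 525/613 nm / Control set: DMSO wells with and without enzyme mix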

Hexokinase HKDC1 (Homo sapiens), sequence (Q2TB90 whole entry, looked up): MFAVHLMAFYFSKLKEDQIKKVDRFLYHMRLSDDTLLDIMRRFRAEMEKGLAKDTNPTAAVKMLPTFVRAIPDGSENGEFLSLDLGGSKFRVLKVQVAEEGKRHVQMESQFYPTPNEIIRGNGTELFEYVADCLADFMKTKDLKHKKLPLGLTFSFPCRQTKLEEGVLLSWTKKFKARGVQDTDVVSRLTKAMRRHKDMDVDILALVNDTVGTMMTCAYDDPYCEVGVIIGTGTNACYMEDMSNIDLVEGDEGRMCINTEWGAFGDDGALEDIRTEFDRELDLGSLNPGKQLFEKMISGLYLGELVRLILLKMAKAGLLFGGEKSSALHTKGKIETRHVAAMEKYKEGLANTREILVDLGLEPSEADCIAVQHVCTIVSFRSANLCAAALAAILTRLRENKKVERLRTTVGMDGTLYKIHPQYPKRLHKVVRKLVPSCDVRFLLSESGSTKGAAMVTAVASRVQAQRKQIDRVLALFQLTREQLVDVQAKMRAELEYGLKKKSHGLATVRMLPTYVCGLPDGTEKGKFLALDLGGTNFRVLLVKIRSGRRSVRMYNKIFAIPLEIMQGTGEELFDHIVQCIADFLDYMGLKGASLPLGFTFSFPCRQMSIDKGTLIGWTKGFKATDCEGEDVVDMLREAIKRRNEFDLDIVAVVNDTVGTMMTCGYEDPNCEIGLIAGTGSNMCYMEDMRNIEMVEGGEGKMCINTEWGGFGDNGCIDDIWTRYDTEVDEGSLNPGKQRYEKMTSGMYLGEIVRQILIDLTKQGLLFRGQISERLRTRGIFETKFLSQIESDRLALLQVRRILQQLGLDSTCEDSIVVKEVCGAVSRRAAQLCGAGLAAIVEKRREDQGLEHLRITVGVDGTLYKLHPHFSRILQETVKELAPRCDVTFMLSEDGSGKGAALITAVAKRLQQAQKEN

Going from Cc1ccc(C(C)(C)C)c(OCCCCN2CCCC2)c1 to CC(C)(C)c1cc(CN2CCN(CCC#N)CC2)cc(C(C)(C)C)c1O, the inhibition rises from -1.47% to 3.39%.

Going from CC1(C)CC(=O)C=C(c2ccc3ncccc3c2)C1 to Cc1c(-c2ccccc2)cn2c1-c1ccc(C)n1CC2, the inhibition falls from 11.6% to 1.47%.

Going from N/C(=N\c1nc2ccccc2o1)NC(=O)C(Cc1ccccc1)N1C(=O)c2ccccc2C1=O (stereo unspecified) to CC(C)C[C@H](NC(=O)N1CC(=O)Nc2ccccc21)C(=O)N[C@H](Cc1ccccc1)C(=O)O, the inhibition rises from -5.13% to -0.33%.

Going from CCc1cc(CNC(=O)CC2C(=O)NCCN2CC2CCCCC2)on1 (stereo unspecified) to Cc1cc(C)n(CCNC(=O)CC2C(=O)NCCN2Cc2ccc(C)o2)n1 (stereo unspecified), the inhibition rises from -15.1% to -9.7%.

First: O=C(Cn1c2[n+](c3ccc(C(F)(F)F)cc31)CCCCC2)Nc1c(F)cccc1F
Second: CCn1cc(C(=O)OCC(=O)Nc2cccc(C)c2)c(=O)c2ccc(C)nc21
The inhibition of the first is higher: 1.03% for the first, -3.21% for the second.

Going from CCOC(=O)c1ccccc1NC(=O)COC(=O)C(Cc1c[nH]c2ccccc12)NC(C)=O (stereo unspecified) to O=C(CNC(=O)Cc1ccccc1)NCC(=O)OCC(=O)c1ccccc1Cl, the inhibition rises from 0.25% to 8.72%.

Going from O=C(Nc1ccc(S(=O)(=O)Nc2ncccn2)cc1)c1cncc(Br)c1 to Cc1ccc(S(=O)(=O)NC(=O)COc2ccccc2C)cc1, the inhibition falls from -5.17% to -6.13%.

First: CCC1SC2=NCCN2C1(O)c1ccc(Cl)cc1 (stereo unspecified)
Second: CC12CN(NC(=O)c3ccc(Cl)cc3)C3(C#N)CC1CCC23C (stereo unspecified)
The inhibition of the first is higher: 10.4% for the first, -3.27% for the second.

Compared with C#CCOCCOCCOCCNc1nc(N2CCN(C(=O)C([C@@H](C)CC)n3cc(C(N)COC(=O)C(F)(F)F)nn3)CC2)nc(N2CCN(C(=O)[C@H](Cc3ccc(O)cc3)n3cc(C(N)[C@H](C)CC)nn3)CC2)n1 (stereo partly specified), CCn1cc(C(=O)N2CCN(Cc3ccc4c(c3)OCO4)CC2)c2cc(OC)c(OC)cc2c1=O is lower in inhibition: 1.5% for the first, -2.84% for the second.

First: CC(=O)N(CC1CCCO1)C1(C(=O)NC2CCCC2)CCCCC1 (stereo unspecified)
Second: O=C(Cc1ccc(NC(=O)C2CCCN(C(=O)C3CCCCC3)C2)cc1)Nc1cccc(C(=O)N2CCCCC2)c1 (stereo unspecified)
The inhibition of the first is higher: 2.48% for the first, -3.33% for the second.

Going from COc1ccc(CN2CC(C(=O)NCCc3ccc(Cl)cc3)CC2=O)cc1 (stereo unspecified) to NS(=O)(=O)c1ccc(CCNC(=O)c2nc(CS(=O)(=O)c3ccc(Cl)cc3)no2)cc1, the inhibition rises from -3.16% to 4.98%.

First: Cc1ccc(Nc2nnc(SC(C)C(=O)NC3CC3)s2)cc1 (stereo unspecified)
Second: CC(C)=CC(=O)Nc1nnc(-c2ccc(F)cc2)s1
The inhibition of the first is lower: -5.42% for the first, 6.59% for the second.

Compared with Cc1noc(C)c1S(=O)(=O)N(C)C[C@H]1Oc2ccc(NC(=O)C3CC3)cc2C(=O)N([C@H](C)CO)C[C@@H]1C, Cc1ccc(CNC(=O)CCS(=O)(=O)c2ccc3c(c2)CC(C)N3C(=O)C2CC2)o1 (stereo unspecified) is lower in inhibition: 3.28% for the first, -0.82% for the second.

Going from COCc1c(C(=O)N/N=C\c2cccnc2)nnn1-c1nonc1N to C=CCn1c(CCNC(=O)c2ccccc2F)nnc1SCC(=O)Nc1ccc(OC)cc1, the inhibition falls from -3.41% to -6.44%.

Compared with COc1cc(/C=C/C(=O)OCC(=O)N2CCOCC2)ccc1OCC#N, CC1Cc2ccccc2N1S(=O)(=O)c1cccc(C(=O)OCC(=O)N2CCOCC2)c1 (stereo unspecified) is lower in inhibition: -1.34% for the first, -4.82% for the second.

Compared with COc1ccc(C(=O)Nc2cc(S(=O)(=O)N3CCCC3)ccc2Cl)cc1, COc1ccc(S(=O)(=O)N2CCCC2CNC(=O)C(=O)NC2CC2)cc1 (stereo unspecified) is lower in inhibition: 1.91% for the first, 0.83% for the second.

Compared with Cc1ccc2c(c1)N(S(=O)(=O)c1cc(-c3cc(C)no3)ccc1C)CCO2, Cc1ccc(O)c(NC(=O)c2cc(-c3ccco3)on2)c1 is lower in inhibition: 1.39% for the first, -2.87% for the second.

Going from O=S(N1CCCCCC1)C12CC3CC(CC(C3)C1)C2 (stereo unspecified) to CC1CN(C2CCCCC2)c2nc3c(c(=O)n(C)c(=O)n3C)n2C1 (stereo unspecified), the inhibition rises from -7.44% to 3.52%.

Going from CCOC(=O)c1ccc(NC(=O)c2nc[nH]c2C(=O)N[C@@H](CCCCNC(=O)OC(C)(C)C)C(=O)OC(C)(C)C)cc1 to COCCCNC(NC(=O)c1ccc(OC)cc1)C(Cl)(Cl)Cl (stereo unspecified), the inhibition falls from 3.03% to -2.25%.

First: Oc1c(C(c2ccco2)N2CCC3(CC2)OCCO3)sc2ncnn12 (stereo unspecified)
Second: OC(COCc1ccco1)CN1CCN(c2ccccc2)CC1 (stereo unspecified)
The inhibition of the first is higher: 0.37% for the first, -10.6% for the second.

First: CCC(C)c1ccc(O)c(/C=N/O)c1 (stereo unspecified)
Second: COc1ccc(O)c(C(=O)c2cnc3onc(C(C)C)c3c2)c1
The inhibition of the first is higher: -1.01% for the first, -4.62% for the second.

Going from CCOC(=O)CCP(=O)(O)C(O)(c1ccccc1)c1ccccc1 to Cn1c2ccccc2c2cc(/C=C(\NC(=O)c3ccccc3)C(=O)NCC(=O)O)ccc21, the inhibition rises from -11.5% to -5.19%.

Compared with CCN(CC)C(=O)C(=O)c1cn(CC(=O)NCc2ccc3c(c2)OCO3)c2ccccc12, COc1cc(OC)c(C(=O)NCc2ccc3c(c2)OCO3)cc1OC is higher in inhibition: -5.09% for the first, -0.69% for the second.

Compared with Cc1ccc(-c2cnc(NC(=O)CCC(=O)N(C)Cc3ccccc3)n2C)cc1, CC(C)(C)NC(=O)CSc1nnc(NC(=O)CCc2ccccc2)s1 is higher in inhibition: -3.47% for the first, -2.99% for the second.

Compared with Cc1cccc(-n2ncc3c(=O)[nH]c(SCC(=O)Nc4cc(C)on4)nc32)c1, Cc1cccc([C@@H]2[C@@H]3C(=O)N(C)C(=O)[C@@H]3[C@@H]3C(=O)Nc4ccccc4C(=O)N23)c1 is higher in inhibition: -3.1% for the first, -0.25% for the second.

Compared with Cc1cc(-c2n[nH]c(=S)n2/N=C/C(Br)=C/c2ccccc2)n[nH]1, Cc1nc2nc(COc3ccccc3)[nH]n2c(=O)c1C is lower in inhibition: 29.1% for the first, 0.17% for the second.

First: CC1CCN(S(=O)(=O)c2ccc(S(=O)(=O)NCc3cccnc3)cc2)CC1
Second: Cc1nn(C)c(C)c1NS(=O)(=O)c1ccc(OC(F)(F)F)cc1
The inhibition of the first is lower: -6.19% for the first, -3.33% for the second.

First: O=C1COc2ccc(S(=O)(=O)Nc3ccc(OC(F)(F)F)cc3)cc2N1
Second: O=C(O)c1ccc(NS(=O)(=O)c2ccc3c(c2)C(=O)c2cc(S(=O)(=O)Nc4ccc(C(=O)O)cc4)ccc2-3)cc1
The inhibition of the first is higher: 2.53% for the first, 2.22% for the second.

Compared with C=C(C)c1cccc(C(C)(C)NC(=O)NCCN(CC)CC)c1, CCCCN(C(=O)c1cccc(N2C(=O)c3ccccc3C2=O)c1)c1c(N)n(CCCC)c(=O)[nH]c1=O is lower in inhibition: 13% for the first, -1.42% for the second.

Going from COc1cc(NC(=O)C2=C(C)OCCS2)c(Cl)cc1C(=O)NCCN1CCN(C)CC1 to COc1ccc(Nc2ncc(C(=O)N3CCN(c4ccccc4OC)CC3)c3ccccc23)cc1, the inhibition rises from -3.87% to 3.14%.

Going from CC(C)(C)OC(=O)N(Cc1ccccc1)Cc1ccc(OCc2cccc(NC(=O)c3ccccc3)c2)cc1 to CCOc1ccc(N2C(=O)CN(c3cccc4ccccc34)C2=S)cc1, the inhibition falls from -0.76% to -10.4%.

First: CCc1c(Nc2ccccc2Cl)nc(N)[nH]c1=O
Second: Fc1ccccc1OCCSc1nc2ccccc2o1
The inhibition of the first is lower: -5.05% for the first, 7.74% for the second.

Going from CN(C(=O)CSc1cccc[n+]1[O-])C1CCCCC1 to CC(=O)N1CC(=O)N(CC(=O)Nc2ccc(Br)cc2)C1=S, the inhibition rises from -5.14% to -1.64%.

Compared with NC(=O)C1CC=CCC1C(=O)OCC(Cl)=C(Cl)Cl (stereo unspecified), CC(=O)N1CSCC1C(=O)O (stereo unspecified) is higher in inhibition: -10.8% for the first, -1.3% for the second.

First: COc1ccc(-c2csc3ncnc(Oc4ccc5c(C)cc(=O)oc5c4)c23)cc1
Second: Cc1ccc(N(C(=O)c2ccc(S(=O)(=O)N(C)C)cc2)C2C=CS(=O)(=O)C2)cc1 (stereo unspecified)
The inhibition of the first is higher: 6.07% for the first, -6.81% for the second.

Going from Cc1nc2ccc(N)nc2nc1C to COc1ccc(C(C)C)cc1S(=O)(=O)Nc1ncn[nH]1, the inhibition rises from -5.39% to -3.49%.

O=C1C(Cl)=C(Oc2ccccc2)C(=O)c2ccccc21 was tested, and the inhibition was 65.2% (active).
Nc1ccc2nc3c(=O)[nH]c(=S)[nH]c3nc2c1 was tested, and the inhibition was 69.9% (active).
With O=S(=O)(Nc1ccc(O)c2ccccc12)c1ccc(OC(F)(F)F)cc1 the inhibition was 52% (active).
With CCn1cc(C(=O)NCc2ccc3c(c2)OCO3)c2cc(OC)c(OC)cc2c1=O the inhibition was 37.8% (active).
